Calls of active or inactive are those of the source. No cut-off for these calls is given here.
Legend:
MDA-MB-231 [1] = assay: Antiproliferative activity against human MDA-MB-231 cells assessed as reduction in cell viability measured after 48 hrs by MTS assay; assay type: functional, cell-based; conditions: MDA-MB-231, 48 h
Outline: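 Concentration–response in MDA-MB-231 cells across a wide concentration range. The dose–response data are used to calculate IC50 for proliferation (MTS).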

MDA-MB-231 [2] = assay: Antiproliferative activity against human MDA-MB-231 cells assessed as reduction in cell viability at 25 to 50 uM measured after 48 hrs by MTS assay; assay type: functional, cell-based; conditions: dose microM 25-50, time 48.0 hrs
Outline: (§1)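 MDA-MB-231 cells exposed to compounds at 25 and 50 μM for 48 h. Viability is compared with a DMSO-treated control. Mean ± SEM from three separate experiments; significance vs control.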

[3] = Aqueous solubility of the compound; assay type: physicochemical; conditions: buffer
MDA-MB-231 [4] = assay: Antiproliferative activity against human MDA-MB-231 cells assessed as reduction in cell viability at 50 uM measured after 48 hrs by MTS assay; assay type: functional, cell-based; outline: as §1
MDA-MB-231 [5] = assay: Cell cycle arrest in human MDA-MB-231 cells assessed as decrease in cell population at G0/G1 phase at 9 uM measured after 24 hrs by RNaseA/propidium iodide staining based flow cytometry analysis; assay type: functional
Outline: (§2)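 MDA-MB-231 cells treated 24 h with 10 μM or 9 μM test agent or DMSO control. Cell cycle distribution is read by flow cytometry and expressed as percentage change from control. Mean ± SEM, three separate experiments; p vs DMSO control.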

MDA-MB-231 [6] = assay: Induction of apoptotic cell death in human MDA-MB-231 cells at 20 uM measured after 48 hrs by annexicV-FITC/propidium iodide staining based flow cytometry analysis; assay type: functional
[7] = Selectivity ratio of cytotoxicity against African green monkey Vero cells assessed as reduction in cell viability measured after 72 hrs by resazurin assay to antiproliferative activity against human MDA-MB-231 cells assessed as reduction in cell viability measured after 48 hrs by MTS assay; assay type: toxicity, cell-based; conditions: Vero cells versus MDA-MB-231 cells
MDA-MB-231 [8] = assay: Induction of apoptosis in human MDA-MB-231 cells assessed as healthy cells at 20 uM measured after 48 hrs by annexicV-FITC/propidium iodide staining based flow cytometry analysis (reference value: 87.4 %); assay type: functional
MDA-MB-231 [9] = assay: Induction of apoptosis in human MDA-MB-231 cells assessed as early apoptotic cells at 20 uM measured after 48 hrs by annexicV-FITC/propidium iodide staining based flow cytometry analysis (reference value: 5.8 %); assay type: functional
Vero [10] = assay: Cytotoxicity against African green monkey Vero cells assessed as reduction in cell viability measured after 72 hrs by resazurin assay; assay type: cell-based; conditions: chlorocebus sabaeus
MDA-MB-231 [11] = assay: Antiproliferative activity against human MDA-MB-231 cells assessed as reduction in cell viability at 5 uM measured after 48 hrs by MTS assay; assay type: functional, cell-based
MDA-MB-231 [12] = assay: Induction of apoptosis in human MDA-MB-231 cells assessed as late apoptotic cells at 20 uM measured after 48 hrs by annexicV-FITC/propidium iodide staining based flow cytometry analysis (reference value: 4.4 %); assay type: functional
Vero [13] = assay: Cytotoxicity against African green monkey Vero cells assessed as reduction in cell viability measured at 129 uM after 72 hrs by resazurin assay relative to control; assay type: cell-based; conditions: chlorocebus sabaeus
MDA-MB-231 [14] = assay: Induction of apoptosis in human MDA-MB-231 cells assessed as necrotic cells at 20 uM measured after 48 hrs by annexicV-FITC/propidium iodide staining based flow cytometry analysis (reference value: 2.4 %); assay type: functional
MDA-MB-231 [15] = assay: Cell cycle arrest in human MDA-MB-231 cells assessed as accumulation at G2/M phase at 9 uM measured after 24 hrs by RNaseA/propidium iodide staining based flow cytometry analysis relative to control; assay type: functional; outline: as §2
Vero [16] = assay: Cytotoxicity against African green monkey Vero cells assessed as reduction in cell viability measured at 168 uM after 72 hrs by resazurin assay relative to control; assay type: cell-based; conditions: chlorocebus sabaeus
MDA-MB-231 [17] = assay: Cell cycle arrest in human MDA-MB-231 cells at 10 uM measured after 24 hrs by RNaseA/propidium iodide staining based flow cytometry analysis; assay type: functional; outline: as §2

## CCCCN[C@]12CCC[C@](C)(CC[C@@H]3[C@@H]1CC3(C)C)C2
MDA-MB-231 [1]
  IC50: 37.3 µM
MDA-MB-231 [2]
  Activity: Active

## CCCCCN[C@]12CCC[C@](C)(CC[C@@H]3[C@@H]1CC3(C)C)C2
[3]
  solubility: Insoluble
MDA-MB-231 [4]
  Activity: Active

## CC1(C)C[C@H](NC(=O)CCl)[C@]23CC[C@@H](NC(=O)CCl)[C@@](C)(CC[C@@H]12)C3
MDA-MB-231 [5]
  Activity: Active
MDA-MB-231 [6]
  Activity: Active
[7]
  selectivity ratio: 25
MDA-MB-231 [8]
  Activity: 7.6%
MDA-MB-231 [1]
  IC50: 8.2 µM
MDA-MB-231 [9]
  Activity: 13.5%
Vero [10]
  Activity: 129 µM
MDA-MB-231 [11]
  inhibition: Active
MDA-MB-231 [12]
  Activity: 74.3%
Vero [13]
  Activity: 88%
MDA-MB-231 [2]
  Activity: Active
MDA-MB-231 [14]
  Activity: 4.6%
MDA-MB-231 [15]
  Activity: 91%

## CCCCC(=O)N[C@]12CCC[C@](C)(CC[C@@H]3[C@@H]1CC3(C)C)C2
MDA-MB-231 [1]
  IC50: 55.3 µM
MDA-MB-231 [2]
  Activity: Active

## CCCN[C@]12CCC[C@](C)(CC[C@@H]3[C@@H]1CC3(C)C)C2
MDA-MB-231 [1]
  IC50: 45.9 µM
MDA-MB-231 [2]
  Activity: Active

## CC1(C)C[C@H]2[C@H]1CC[C@@]1(C)CCC[C@]2(NC(=O)CCl)C1
MDA-MB-231 [1]
  IC50: 21.4 µM
MDA-MB-231 [2]
  Activity: Active

## CC1(C)C[C@H]2[C@H]1CC[C@@]1(C)CCC[C@]2(N)C1
MDA-MB-231 [1]
  IC50: 34.9 µM
MDA-MB-231 [2]
  Activity: Active

## CC1(C)C[C@H](NCc2ccccc2)[C@]23CCC[C@@](C)(CC[C@@H]12)C3
MDA-MB-231 [1]
  IC50: 23.6 µM
MDA-MB-231 [2]
  Activity: Active

## CC1(C)C[C@H](NC(=O)CCl)[C@]23CCC[C@@](C)(CC[C@@H]12)C3
[7]
  selectivity ratio: 33
MDA-MB-231 [8]
  Activity: 57.8%
MDA-MB-231 [1]
  IC50: 9.7 µM
MDA-MB-231 [9]
  Activity: 9.9%
Vero [10]
  Activity: 168 µM
MDA-MB-231 [11]
  inhibition: Active
MDA-MB-231 [12]
  Activity: 13.9%
Vero [16]
  Activity: 89%
MDA-MB-231 [17]
  Activity: inactive
MDA-MB-231 [2]
  Activity: Active
MDA-MB-231 [14]
  Activity: 18.4%

From ChEMBL document CHEMBL4699388, “Antiproliferative activities of tricyclic amides derived from beta-caryophyllene via the Ritter reaction against MDA-MB-231 breast cancer cells” (RSC Med Chem, 2020)
